Experimental data: ChEMBL document CHEMBL4342502, “Synthesis and Antichlamydial Activity of Molecules Based on Dysregulators of Cylindrical Proteases” (J Med Chem, 2020)
The source made the active and inactive calls. The calls are words filed in the database; no cut-off is given here.

What was measured:
[1] = test system: Chlamydia trachomatis; assay: (§1) Anti-Chlamydial activity against Chlamydia trachomatis Serovar LGV-L2 infected in Hep2 cells assessed as reduction in size and number of chlamydial inclusion at 4 ug/ml treated at 8 hrs post-infection and 24 hrs later re-infecting fresh Hep2 cells monolayer with infected cells and measured at 24 hrs post re-infection by immunofluorescence staining based microscopy analysis; format: functional, organism-based
Summary of the method: (§2)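 HEp-2 cells in DMEM with 10% FBS, infected with C. trachomatis L2 at MOI 1. Compounds added 8 hpi in triplicate; DMSO stocks at 50 mg/mL. At 24 hpi lysates collected in sucrose storage medium, frozen at −80 °C, and used to infect fresh HEp-2 monolayers in 10-fold dilutions. After 24 h, stained with goat anti-MOMP and Alexa488 secondary. Inclusions counted in 15 fields at 20x; IFU = mean count per field corrected for dilution.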

[2] = test system: Chlamydia trachomatis; assay: Anti-chlamydial activity against Chlamydia trachomatis Serovar LGV-L2 infected in Hep2 cells assessed as inhibition of chlamydial inclusion at 50 ug/ml treated at 8 hrs post infection and measured at 24 hrs post-infection by immunofluorescence assay; format: functional, organism-based
Summary of the method: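 HEp-2 cells infected with C. trachomatis serovar L2. Compounds at 50 μg/mL added 8 hpi; inclusion number and size assessed by immunofluorescence at 24 hpi against untreated cells. Cell morphology and viability checked by phase-contrast microscopy.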

[3] = Stability of the compound in simulated gastric fluid at 50 uM and pH 1.2 at 37 degree C measured up to 120 mins by HPLC-ESI/MS analysis; details: simulated gi fluid, pH 1.2, 2 h
[4] = Stability of compound in human liver microsomes at 1 ug/ml measured up to 60 mins in absence of NADPH by LC-MS/MS analysis; format: ADME, Microsome; details: 1 h
Summary of the method: (§3)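 Human liver microsomes (1.0 mg/mL protein) in 100 mM phosphate pH 7.4 with 10 mM MgCl2 and 2 mM NADPH, preincubated 10 min at 37 °C. Reaction started with compound at 1 μg/mL. Sampled at 0, 5, 15, 20, 30, 45 and 60 min and quenched in methanol with internal standard. Controls: no NADPH (negative), testosterone (positive). Analysed by LC-MS/MS, triplicate.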

[5] = test system: Pseudomonas aeruginosa; assay: Antibacterial activity against Pseudomonas aeruginosa ATCC 27853 assessed as bacterial growth inhibition at 32 ug/ml measured after 16 hrs by broth microdilution method; format: functional, organism-based
[6] = Stability of compound in mouse pre-heated plasma at 50 uM incubated up to 120 mins by HPLC-ESI/MS analysis; format: ADME, cell-free; details: 2 h
Summary of the method: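 Compounds from 2.5 mM DMSO stocks incubated at 50 μM final in mouse plasma diluted to 80% with PBS, preheated, 37 °C, shaking. Sampled at 0, 15, 30, 60, 90 and 120 min and quenched with cold acetonitrile. Centrifuged; supernatant analysed by HPLC-ESI-MS. Peak area reported relative to time zero. Enalapril positive control; triplicate.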

[7] = test system: HeLa 229; assay: Cytotoxicity against human HeLa 229 cells assessed as cell viability at 50 ug/ml after 24 hrs by CCK-8 assay relative to control; format: cell-based; details: hela 229, 24 h
Summary of the method: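 HeLa 229 cells kept in DMEM with 10% FBS and 1% penicillin/streptomycin at 37 °C, 5% CO2. Seeded at 5000 cells/well and dosed next day at 50 μg/mL in triplicate for 24 h, against DMSO-matched controls. CCK-8 reagent added for 2 h, then corrected absorbance read at 450 nm.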

[8] = Hepatic intrinsic clearance in human liver microsomes at 1 ug/ml measured per kg body weight up to 60 mins by LC-MS/MS analysis; format: ADME, Microsome; details: 1 h
[9] = test system: Acinetobacter baumannii; assay: Antibacterial activity against Acinetobacter baumannii ATCC 19606 assessed as bacterial growth inhibition at 32 ug/ml measured after 16 hrs by broth microdilution method; format: functional, organism-based; details: ATCC 19606 = CIP 70.34 = JCM 6841
[10] = Drug metabolism in human liver microsomes assessed as amount of drug modified at 1 ug/ml […] in presence of NADPH by LC-MS/MS analysis; format: ADME, Microsome; details: read-out: Drug metabolism
[11] = Intrinsic clearance in human liver microsomes at 1 ug/ml measured per mg protein up to 60 mins by LC-MS/MS analysis; format: ADME, Microsome; details: microsomes, 1 h; summary of the method: as §3
[12] = Half life in human liver microsomes at 1 ug/ml measured up to 60 mins by LC-MS/MS analysis; format: ADME, Microsome; details: microsomes, 1 h; summary of the method: as §3
[13] = Mutagenicity in Drosophila melanogaster somatic cells assessed as frequency of clone formation in ST crosses at 0.25 to 1 mM by SMART assay; format: ADME; details: 1000 µM
Summary of the method: (§4)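 Drosophila SMART wing-spot assay, ST and HB crosses. Third-instar larvae (72 ± 4 h) placed on hydrated instant mashed potato medium containing compound at 0.25, 0.5 or 1.0 mM final. Negative control: water with 1% Tween-80 and 3% ethanol. Statistics by Frei and Würgler two-sided U test, P≤0.05.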

[14] = test system: Cryptococcus neoformans; assay: Antifungal activity against Cryptococcus neoformans var. grubii H99 ATCC […] as fungal growth inhibition at 32 ug/ml measured after 16 hrs by broth microdilution method; format: functional, organism-based; details: var. grubii H99 ATCC 208821
[15] = test system: Staphylococcus aureus; assay: Antibacterial activity against Staphylococcus aureus JE2 assessed as bacterial growth inhibition at 32 ug/ml measured after 16 hrs by broth microdilution method; format: functional, organism-based
Summary of the method: (§5)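 Broth microdilution in Mueller Hinton broth, triplicate. Direct colony suspension at 1.5 x 10^8 CFU/mL diluted to ~10^5 CFU/mL. Serial dilutions made from DMSO stocks at 1 mg/mL; vancomycin positive control, blank medium negative control. Incubated 16 h at optimum temperature. MIC is the lowest concentration without visible growth at 600 nm; mean of triplicate determinations.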

[16] = Toxicity in Drosophila melanogaster assessed as survival rate at 0.25 to 1 mM; details: 1000 µM
Summary of the method: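 Drosophila SMART assay using third-instar larvae (72 ± 4 h) from ST and HB crosses. Larvae exposed in hydrated instant mashed-potato medium at 0.25, 0.5 and 1.0 mM final. Vehicle control: water with 1% Tween-80 and 3% ethanol. Survival of treated groups compared statistically with the vehicle control.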

[17] = test system: Chlamydia trachomatis; assay: as §1, with “Anti-chlamydial activity” for “Anti-Chlamydial activity”, “in” for “in size and number of”, “chlamydial infectivity by measuring decrease in” for “chlamydial”, “inclusion forming units” for “inclusion”, “at 50” for “at 4”; format: functional, organism-based; summary of the method: as §2
[18] = test system: Candida albicans; assay: Antifungal activity against Candida albicans ATCC 90028 assessed as fungal growth inhibition at 32 ug/ml measured after 16 hrs by broth microdilution method; format: functional, organism-based
[19] = test system: Klebsiella pneumoniae; assay: Antibacterial activity against Klebsiella pneumoniae ATCC 700603 assessed as bacterial growth inhibition at 32 ug/ml measured after 16 hrs by broth microdilution method; format: functional, organism-based
[20] = Mutagenicity in Drosophila melanogaster somatic cells assessed as frequency of clone formation in HB crosses at 0.25 to 1 mM by SMART assay; format: ADME; details: 1000 µM; summary of the method: as §4
[21] = test system: Staphylococcus aureus; assay: Antibacterial activity against methicillin-resistant Staphylococcus aureus ATCC 43300 assessed as bacterial growth inhibition at 32 ug/ml measured after 16 hrs by broth microdilution method; format: functional, organism-based
[22] = test system: Escherichia coli; assay: Antibacterial activity against Escherichia coli ATCC 25922 assessed as bacterial growth inhibition at 32 ug/ml measured after 16 hrs by broth microdilution method; format: functional, organism-based
[23] = test system: Escherichia coli; assay: Antibacterial activity against Escherichia coli K12 assessed as bacterial growth inhibition at 32 ug/ml measured after 16 hrs by broth microdilution method; format: functional, organism-based; details: K-12; summary of the method: as §5
[24] = test system: HaCaT; assay: Cytotoxicity against immortal human HaCaT cells assessed as reduction in cell viability at 50 ug/ml after 24 hrs by CCK-8 assay; format: cell-based
Summary of the method: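 HeLa 229 and HaCaT cells in DMEM with 10% FBS and 1% penicillin/streptomycin, 37 °C, 5% CO2, seeded at 5000 cells/well. Next day treated with 50 μg/mL in triplicate, with matching DMSO controls. After 24 h, CCK-8 added for 2 h; corrected absorbance read at 450 nm.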

[25] = test system: Chlamydia trachomatis; assay: as §1, with “Anti-chlamydial activity” for “Anti-Chlamydial activity”, “in” for “in size and number of”, “inclusion growth by measuring appearance of small and irregular inclusions” for “inclusion”, “at 128” for “at 4”; format: functional, organism-based; summary of the method: as §2
[26] = biological target: ATP-dependent Clp protease proteolytic subunit (Escherichia coli (strain K12)) (UniProt P0A6G7); assay: (§6) Activation of recombinant Escherichia coli ClpP assessed as induction of casein degradation at 0.1 to 1 uM using FITC-labelled casein as substrate pretreated with enzyme for 30 mins followed by substrate addition and measured every 3 mins for 3 hrs in absence of AAA+ chaperone by fluorescence based tecan-plate reader assay
Summary of the method: (§7)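 Recombinant C-terminal His6-tagged ClpP, expressed in a clpAPX-null E. coli strain and purified (mammalian ClpP without mitochondrial signal, codon-optimized). ClpP at 1 or 0.1 μM (E. coli), 1 μM (human, mouse) or 6 μM (chlamydial ClpP1 and ClpP2) preincubated with compound or DMSO, 30 min, 32 °C, in HEPES pH 7.6/KCl/MgCl2/DTT/glycerol buffer. 20 μM FITC-casein then added. Fluorescence (ex 490/em 525 nm) read every 3 min for 3 h. At least three runs on at least two protein preparations.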

[27] = as §6, with “recombinant human C-terminal 6xHis-tagged ClpP expressed in” for “recombinant”, “coli” for “coli ClpP”; summary of the method: as §7
[28] = test system: Chlamydia trachomatis; assay: as §6, with “recombinant Chlamydia trachomatis Serovar LGV-L2 C-terminal 6xhis-tagged ClpP1/ClpP2 dimer expressed in” for “recombinant”, “coli” for “coli ClpP”; summary of the method: as §7
[29] = as §6, with “recombinant mouse C-terminal 6xHis-tagged ClpP expressed in” for “recombinant”, “coli” for “coli ClpP”; summary of the method: as §7
[30] = test system: Chlamydia trachomatis; assay: as §6, with “recombinant Chlamydia trachomatis Serovar LGV-L2 C-terminal 6xhis-tagged ClpP2 expressed in” for “recombinant”, “coli” for “coli ClpP”; summary of the method: as §7
[31] = test system: Chlamydia trachomatis; assay: as §6, with “recombinant Chlamydia trachomatis Serovar LGV-L2 C-terminal 6xhis-tagged ClpP1 expressed in” for “recombinant”, “coli” for “coli ClpP”, “absence” for “absence of AAA+”; summary of the method: as §7

Chain of ATP-dependent Clp protease proteolytic subunit (Escherichia coli (strain K12)) (P0A6G7 whole entry): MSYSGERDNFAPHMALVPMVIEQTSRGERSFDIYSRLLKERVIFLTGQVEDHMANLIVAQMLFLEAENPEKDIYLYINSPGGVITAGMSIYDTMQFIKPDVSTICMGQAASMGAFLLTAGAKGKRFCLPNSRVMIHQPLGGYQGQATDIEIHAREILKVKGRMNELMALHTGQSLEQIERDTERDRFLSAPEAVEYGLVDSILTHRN

Structure (SMILES)	inhibition [2]	inhibition [5]	Activity [7]	inhibition [9]	Activity [13]	inhibition [14]	inhibition [15]	Activity [16]	inhibition [18]	inhibition [19]	Activity [20]	inhibition [21]	inhibition [22]	inhibition [23]	also measured
CC[C@H]1OC(=O)[C@H](C)[C@@H](O[C@H]2C[C@@](C)(OC)[C@@H](O)[C@H](C)O2)[C@H](C)[C@@H](O[C@@H]2O[C@H](C)C[C@H](N(C)C)[C@H]2O)[C@](C)(O)C[C@@H](C)CN(C)[C@H](C)[C@@H](O)[C@]1(C)O	–	–	–	–	–	–	–	–	–	–	–	–	–	–	inhibition [1]: Active
CC(C)(C(=O)NCCOc1ccccc1)S(=O)(=O)c1ccc(C(F)(F)F)cc1	Active	inactive	< 65%	inactive	Non-Toxic	inactive	inactive	Non-Toxic	inactive	inactive	Non-Toxic	inactive	inactive	inactive	Stability [3]: Stable; Stability [4]: Stable; Stability [6]: Stable; CLH [8]: 1840 mL/min/kg; metabolised at 10 min, 1 ug/ml [10]: 90%; microsomal intrinsic clearance [11]: 233.77 µL/min; t1/2 [12]: 2.98 min; inhibition [17]: Active; Activity [24]: Non-Toxic
CC(C)(C(=O)NCCSc1ccc(Cl)cc1)S(=O)(=O)c1ccc(C(F)(F)F)cn1	inactive	inactive	< 65%	inactive	Non-Toxic	inactive	inactive	Non-Toxic	inactive	inactive	Non-Toxic	inactive	inactive	inactive	–
CN[C@@H]1[C@H](O)[C@H](NC)[C@H]2O[C@@]3(O)C(=O)C[C@@H](C)O[C@H]3O[C@@H]2[C@H]1O	–	–	–	–	–	–	–	–	–	–	–	–	–	–	inhibition [25]: Active
CC(C)(C(=O)NCCCc1ccccc1)S(=O)(=O)c1ccccc1	inactive	inactive	–	inactive	–	inactive	inactive	–	inactive	inactive	–	inactive	inactive	inactive	Activity [26]: inactive; Activity [27]: Not Active; Activity [28]: Active; Activity [29]: Not Active; Activity [30]: Active; Activity [31]: Active
